# Where two headings read alike, the source gives them in different places.
# Assays:
# [1] = system: S. aureus ATCC 29213; assay: MIC, 96-well microtiter broth dilution; assay type: cell-based; conditions: for MIC S. aureus ATCC 29213: Table 2; for MIC: Staphylococcus aureus
# [2] = system: S. aureus ATCC 43300; assay: MIC, 96-well microtiter broth dilution; assay type: cell-based; conditions: for MIC S. aureus ATCC 43300: MRSA
# [3] = system: S. aureus ATCC BAA-41; assay: MIC, 96-well microtiter broth dilution; assay type: cell-based; conditions: for MIC S. aureus ATCC BAA-41: MRSA
# [4] = system: S. aureus ATCC BAA-44; assay: MIC, 96-well microtiter broth dilution; assay type: cell-based
# [5] = system: S. aureus ATCC BAA-1747; assay: MIC, 96-well microtiter broth dilution; assay type: cell-based; conditions: for MIC S. aureus ATCC BAA-1747: MRSA
# [6] = system: S. aureus ATCC BAA-1720; assay: MIC, 96-well microtiter broth dilution; assay type: cell-based; conditions: for MIC S. aureus ATCC BAA-1720: MRSA
# [7] = system: E. faecalis ATCC 29212; assay: MIC, 96-well microtiter broth dilution; assay type: cell-based
# [8] = system: E. faecium ATCC 49624; assay: MIC, 96-well microtiter broth dilution; assay type: cell-based
# [9] = system: E. faecium ATCC 700221; assay: MIC, 96-well microtiter broth dilution; assay type: cell-based; conditions: for MIC E. faecium ATCC 700221: Vancomycin-resistant strain, Table 2
# [10] = system: S. epidermidis ATCC 12228; assay: MIC, 96-well microtiter broth dilution; assay type: cell-based
# [11] = system: B. subtilis 168; assay: MIC, 96-well microtiter broth dilution; assay type: cell-based
# [12] = system: E. coli ATCC BAA-2469; assay: MIC, 96-well microtiter broth dilution; assay type: cell-based; conditions: NDM-1 expressing strain
# [13] = system: A. baumannii ATCC 19606; assay: MIC, 96-well microtiter broth dilution; assay type: cell-based; conditions: Multi-drug resistant strain
# [14] = system: P. aeruginosa ATCC BAA-2108; assay: MIC, 96-well microtiter broth dilution; assay type: cell-based; conditions: Multi-drug resistant strain
# [15] = system: E. cloacae ATCC BAA-1143; assay: MIC, 96-well microtiter broth dilution; assay type: cell-based; conditions: AmpC beta-lactamase expressing strain
# [16] = system: E. coli ATCC 25922; assay: MIC, 96-well microtiter broth dilution; assay type: cell-based
# [17] = system: K. pneumoniae ATCC BAA-2470; assay: MIC, 96-well microtiter broth dilution; assay type: cell-based; conditions: NDM-1 expressing strain
# [18] = system: E. coli ATCC 8739; assay: MIC, 96-well microtiter broth dilution; assay type: cell-based; conditions: Escherichia coli, ATCC8739, read-out: MIC E. coli ATCC 8739
# [19] = system: human bronchial epithelium cells (16HBE); assay: CCK-8 cytotoxicity assay; assay type: cell-based; conditions: 48 h, read-out: IC50 16HBE
# How it was run: (§1)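 Cells seeded at 5000 per well and allowed to adhere overnight at 37 °C, then exposed to test compound for 48 h. CCK-8 reagent added for a further 3 h, with absorbance read at 450 nm. Triplicates.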
# [20] = system: human renal tubular epithelial cells (HK-2); assay: CCK-8 cytotoxicity assay; assay type: cell-based; conditions: Epithelial cell, 48 h, read-out: IC50 HK-2
# How it was run: as §1
# [21] = system: mouse fibroblast cells (L929); assay: CCK-8 cytotoxicity assay; assay type: cell-based; conditions: L929, 48 h, read-out: IC50 L929
# How it was run: as §1
# [22] = biological target: SaFtsZ (Staphylococcus aureus, UniProt P0A031); assay: SaFtsZ binding affinity assay; design: species or system S. aureus
# How it was run: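 Fluorescence titration at 25 °C in 50 mM Tris–HCl pH 7.4, 50 mM KCl, 2 mM magnesium acetate. Test compound at 3.51 or 3.68 μM titrated with SaFtsZ in 0.4 μM steps (0.4–6.4 μM), equilibrating 2 min per step. Excitation 493 nm, emission 500–700 nm, buffer-titration background subtracted. Kd obtained by nonlinear fit to an independent-site model.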
# [23] = biological target: T1, S. aureus FtsZ (Staphylococcus aureus, UniProt P0A031); assay: Light-scattering assay of FtsZ polymerization; assay type: biochemical; conditions: for Effect on FtsZ polymerization at a concentration gradient: 0.125–0.5 μg mL^−1; for Light scattering signal compared to control (FtsZ polymerization): same concentration, 0.125 μg mL^−1
# T1 sequence (P0A031 1-390): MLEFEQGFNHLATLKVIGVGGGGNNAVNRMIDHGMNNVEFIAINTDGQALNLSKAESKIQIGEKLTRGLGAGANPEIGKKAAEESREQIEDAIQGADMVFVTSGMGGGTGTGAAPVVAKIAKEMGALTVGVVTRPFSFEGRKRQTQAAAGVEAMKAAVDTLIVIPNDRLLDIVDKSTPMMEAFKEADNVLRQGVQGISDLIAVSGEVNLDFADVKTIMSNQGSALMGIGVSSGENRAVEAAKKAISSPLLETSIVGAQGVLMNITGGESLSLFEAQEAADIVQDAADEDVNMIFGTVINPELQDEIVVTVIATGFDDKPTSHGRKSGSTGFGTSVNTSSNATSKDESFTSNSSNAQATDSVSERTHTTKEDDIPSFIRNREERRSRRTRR
# How it was run: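 S. aureus FtsZ (4 μM) in 50 mM MOPS pH 6.5, preincubated 10 min at 25 °C with 1% DMSO vehicle or test compound. Baseline set after adding 50 mM KCl and 10 mM MgCl2. After 10 min, 1 mM GTP added. 90° light scattering (excitation/emission 600 nm) followed for 25 min, with blank background subtracted. Rate and extent of polymerization calculated. Triplicates.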
# [24] = biological target: S. aureus FtsZ (SaFtsZ) (Staphylococcus aureus, UniProt P0A031); assay: GTPase activity assay; assay type: biochemical
# How it was run: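 Phosphate-release kit assay: S. aureus FtsZ (7.3 μM) in assay buffer with 1% DMSO vehicle or varied concentrations of test compound. Reaction started with 200 μM GTP and run 30 min at room temperature. Colour reagent added for another 30 min to stop the reaction, and inorganic phosphate read at 620 nm. Triplicates.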
# [25] = system: Z-ring in B. subtilis; assay: Visualization of Z-ring; assay type: cell-based; conditions: 0.5 × MIC, 4 h
# How it was run: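 B. subtilis carrying IPTG-inducible GFP-FtsZ plasmid grown in LB with 30 μg mL−1 chloramphenicol at 37 °C with shaking; overnight culture diluted to 1% in LB with 40 μM IPTG plus test compound at 0.5 × MIC, 4 h at 37 °C. Cells fixed, resuspended in PBS, placed on 0.1% (w/v) poly-L-lysine-coated slides; imaged by confocal microscopy, 40× oil immersion.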
# [26] = system: S. aureus ATCC 29213; assay: In vitro drug resistance development, serial passage; assay type: cell-based
# How it was run: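 Serial passage against S. aureus ATCC 29213: culture from the 0.5 × MIC well of the prior MIC plate diluted to 5 × 10^5 CFU mL−1 and exposed to a range of test compound concentrations. MIC read after 24 h at 37 °C. Cycle repeated 35 times. Ciprofloxacin, vancomycin and rifampin passaged in parallel.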
# [27] = system: MRSA strains; assay: MIC, summary over MRSA strains; assay type: cell-based, S. aureus; conditions: Staphylococcus aureus, read-out: MIC against MRSA
compound,measurement,setting,value
2-((E)-4-(Dimethylamino)styryl)-1-methyl-4-((Z)-(3-(3-(piperidin-1-yl)propyl)benzo[d]thiazol-2(3H)-ylidene)methyl)quinolin-1-ium iodide [Compound 4e4],MIC S. aureus ATCC 29213,[1],16 µg/mL
same,MIC S. aureus ATCC 43300,[2],8 µg/mL
same,MIC S. aureus ATCC BAA-41,[3],16 µg/mL
same,MIC S. aureus ATCC BAA-44,[4],8 µg/mL
same,MIC S. aureus ATCC BAA-1747,[5],16 µg/mL
same,MIC S. aureus ATCC BAA-1720,[6],8 µg/mL
same,MIC E. faecalis ATCC 29212,[7],32 µg/mL
same,MIC E. faecium ATCC 49624,[8],32 µg/mL
same,MIC E. faecium ATCC 700221,[9],4 µg/mL
same,MIC S. epidermidis ATCC 12228,[10],2 µg/mL
same,MIC B. subtilis 168,[11],8 µg/mL
same,MIC E. coli ATCC BAA-2469,[12],8 µg/mL
same,MIC A. baumannii ATCC 19606,[13],>64 µg/mL
same,MIC P. aeruginosa ATCC BAA-2108,[14],64 µg/mL
same,MIC E. cloacae ATCC BAA-1143,[15],64 µg/mL
2-((E)-4-Hydroxystyryl)-1-methyl-4-((Z)-(3-(3-(piperidin-1-yl)propyl)benzo[d]thiazol-2(3H)-ylidene)methyl)quinolin-1-ium iodide [Compound 4e2],MIC S. aureus ATCC 29213,[1],16 µg/mL
same,MIC S. aureus ATCC 43300,[2],8 µg/mL
same,MIC S. aureus ATCC BAA-41,[3],16 µg/mL
same,MIC S. aureus ATCC BAA-44,[4],16 µg/mL
same,MIC S. aureus ATCC BAA-1747,[5],32 µg/mL
same,MIC S. aureus ATCC BAA-1720,[6],16 µg/mL
same,MIC E. faecalis ATCC 29212,[7],>64 µg/mL
same,MIC E. faecium ATCC 49624,[8],16 µg/mL
same,MIC E. faecium ATCC 700221,[9],8 µg/mL
same,MIC S. epidermidis ATCC 12228,[10],8 µg/mL
same,MIC B. subtilis 168,[11],4 µg/mL
same,MIC E. coli ATCC 25922,[16],4 µg/mL
same,MIC E. coli ATCC BAA-2469,[12],8 µg/mL
same,MIC K. pneumoniae ATCC BAA-2470,[17],64 µg/mL
same,MIC A. baumannii ATCC 19606,[13],>64 µg/mL
same,MIC P. aeruginosa ATCC BAA-2108,[14],64 µg/mL
same,MIC E. cloacae ATCC BAA-1143,[15],>64 µg/mL
"CC1CCN(CCCN2/C(=C/c3cc[n+](C)c4ccccc34)Sc3ccccc32)CC1.[I-] [Compound 4b4, (Z)-1-Methyl-4-((3-(3-(4-methylpiperidin-1-yl)propyl)benzo[d]thiazol-2(3H)-ylidene)methyl)quinolin-1-ium iodide]",MIC,[1]; ATCC29213,2 µg/mL
same,MIC,"[1]; ATCC29213, read-out: MIC S. aureus ATCC 29213",2 µg/mL
same,MIC,"[1]; ATCC29213, read-out: S. aureus ATCC 29213 (MIC)",2 µg/mL
same,MIC,"[2]; Staphylococcus aureus, ATCC43300|MRSA, read-out: MIC S. aureus ATCC 43300",8 µg/mL
same,MIC,"[3]; Staphylococcus aureus, ATCCBAA41|MRSA, read-out: MIC S. aureus ATCC BAA-41",1 µg/mL
same,MIC,"[5]; Staphylococcus aureus, ATCCBAA1747|MRSA, read-out: MIC S. aureus ATCC BAA-1747",4 µg/mL
same,MIC,"[6]; Staphylococcus aureus, ATCCBAA1720|MRSA, read-out: MIC S. aureus ATCC BAA-1720",8 µg/mL
same,MIC,"[7]; Enterococcus faecalis, ATCC29212, read-out: MIC E. faecalis ATCC 29212",16 µg/mL
same,MIC,"[8]; Enterococcus faecium, ATCC49624, read-out: MIC E. faecium ATCC 49624",8 µg/mL
same,MIC,"[9]; Enterococcus faecium, ATCC700221",16 µg/mL
same,MIC,[9]; read-out: MIC against VRE,2 to 16 µg/mL
same,MIC,"[10]; Staphylococcus epidermidis, ATCC12228, read-out: MIC S. epidermidis ATCC 12228",0.25 µg/mL
same,MIC,"[16]; Escherichia coli, ATCC25922, read-out: MIC E. coli ATCC 25922",2 µg/mL
same,MIC,[18],2 µg/mL
same,IC50,[19],20.2 µg/mL
same,IC50,[20],18.6 µg/mL
same,IC50,[21],23.4 µg/mL
same,Kd,[22],3.23 µM
same,Effect on FtsZ polymerization at a concentration gradient,[23],enhance FtsZ polymerization in a dose-dependent manner
same,Light scattering signal compared to control (FtsZ polymerization),[23],significant increase in light scattering signal
same,Effect on GTPase activity of SaFtsZ,[24],did not show any effect
same,Effect on Z-ring formation (GFP-FtsZ localization),[25],promoted the mislocalization of the FtsZ protein
same,Increase of MIC after 35 passages,[26],8 fold
same,MIC,[27],1 to 8 µg/mL
1-Methyl-2-((E)-4-(methylthio)styryl)-4-((Z)-(3-(3-(piperidin-1-yl)propyl)benzo[d]thiazol-2(3H)-ylidene)methyl)quinolin-1-ium iodide [Compound 4e3],MIC S. aureus ATCC 29213,[1],8 µg/mL
same,MIC S. aureus ATCC 43300,[2],8 µg/mL
same,MIC S. aureus ATCC BAA-41,[3],16 µg/mL
same,MIC S. aureus ATCC BAA-44,[4],8 µg/mL
same,MIC S. aureus ATCC BAA-1747,[5],16 µg/mL
same,MIC S. aureus ATCC BAA-1720,[6],16 µg/mL
same,MIC E. faecalis ATCC 29212,[7],>64 µg/mL
same,MIC E. faecium ATCC 49624,[8],16 µg/mL
same,MIC E. faecium ATCC 700221,[9],8 µg/mL
same,MIC S. epidermidis ATCC 12228,[10],4 µg/mL
same,MIC B. subtilis 168,[11],8 µg/mL
same,MIC K. pneumoniae ATCC BAA-2470,[17],64 µg/mL
same,MIC A. baumannii ATCC 19606,[13],64 µg/mL
same,MIC E. cloacae ATCC BAA-1143,[15],64 µg/mL
same,Effect on FtsZ polymerization at a concentration gradient,[23],did not show significant change
same,Light scattering signal compared to control (FtsZ polymerization),[23],almost no signal change

# From publication PMC9052103 (RSC Advances, 2020)
